# Results taken from publication PMC7415964 (The Journal of Biological Chemistry, 2021).
# Where a SMILES comes first, the peptide text is derived from it. The star is where a group is joined. FITC = O=C1OC2(c3ccc(O)cc3Oc3cc(O)ccc32)c2ccc(NC(=S)*)cc21
# T1: CCL8 (Homo sapiens, UniProt P80075)
# T1 sequence (P80075 24-99): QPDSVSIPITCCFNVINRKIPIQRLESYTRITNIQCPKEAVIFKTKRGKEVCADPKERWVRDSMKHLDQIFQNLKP
# T2: C–C motif chemokine ligand 8 (CCL8) (human), P80075
# T2 chain: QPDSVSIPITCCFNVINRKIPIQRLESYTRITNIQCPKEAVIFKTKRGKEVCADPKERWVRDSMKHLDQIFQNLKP
# How the values were obtained:
# [1] = biological target: EVA1(P672_(22-32)) hybrid protein (not stated | Rhipicephalus pulchellus); experiment: BLI
# [2] = biological target: T1, CCL8; experiment: Fluorescence polarization assay, CCL8; format: binding; settings: fluorescent peptide 50 nM, CCL8 1 μM, 30 min, compared with scrambled control
# Procedure, shortened: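 Polarization read with FITC filters, gain set to 35 mP on a peptide-only well, and converted to anisotropy A = 2P/(3 − P). Two technical × three biological replicates. Scrambled FITC peptide as negative control; one-way ANOVA with Sidak's correction.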
# [3] = tested on: CCL7; experiment: Fluorescence polarization assay, CCL7; format: binding; settings: BK1.1FITC 50 nM, chemokine 1 μM, compared with negative control CXCL1
# Procedure, shortened: (§1)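 Polarization read with FITC filters, gain set at 35 mP on a peptide-only well, and converted to anisotropy, A = 2P/(3 − P). CXCL1 negative control. Two technical, three biological replicates. One-way ANOVA with Sidak's correction.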
# [4] = tested on: CCL18; experiment: Fluorescence polarization assay, CCL18; format: binding; settings: BK1.1FITC 50 nM, chemokine 1 μM, compared with negative control CXCL1
# Procedure, shortened: as §1
# [5] = biological target: C–C motif chemokine ligand 8 (CCL8) (human) (UniProt P80075)
# [6] = biological target: human CCL2-647 (human) (UniProt P13500); experiment: flow cytometry on cells
# [7] = biological target: human CCL8-647 (human) (UniProt P80075); experiment: flow cytometry on cells
# [8] = tested on: P672–CCL8 complex; experiment: Hydrogen–deuterium exchange MS of the P672–CCL8 complex; settings: complex versus free CCL8; 5 s, 30 s, 5 min, 60 min; triplicate
# [9] = biological target: T2, C–C motif chemokine ligand 8 (CCL8) …; experiment: native MS; settings: remark: other sources report otherwise
# Sequence of human CCL2-647 (human) (P13500 24-99): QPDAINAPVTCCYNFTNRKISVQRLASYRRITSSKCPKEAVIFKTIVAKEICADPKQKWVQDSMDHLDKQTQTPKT
molecule,measurement,setting,value
C–C motif chemokine ligand 8 (CCL8) (from UniProt P80075 24-99),Kd,[1],490 nM
CC(C)[C@H](NC(=O)[C@@H]1CCCN1C(=O)[C@H](CCCCN)NC(=O)[C@H](Cc1ccccc1)NC(=O)[C@H](Cc1ccccc1)NC(=O)[C@H](CC(=O)O)NC(=O)[C@H](CCC(=O)O)NC(=O)[C@H](Cc1ccc(O)cc1)NC(=O)[C@H](CC(=O)O)NC(=O)[C@H](CCC(=O)O)NC(=O)[C@H](CC(=O)O)NC(=O)[C@H](CCC(=O)O)NC(=S)Nc1ccc2c(c1)C(=O)OC21c2ccc(O)cc2Oc2cc(O)ccc21)C(=O)N[C@H](C(=O)N[C@@H](C)C(=O)N[C@@H](Cc1ccc(O)cc1)C(=O)N[C@@H](Cc1ccccc1)C(N)=O)[C@@H](C)O [BK1.1FITC] ({FITC}-EDEDYEDFFKPVTAYF-NH2),change in anisotropy upon incubation with CCL8,[2],displayed an increase in anisotropy
same,change in anisotropy with CCL7,[3],significant increases in anisotropy
same,change in anisotropy with CCL18,[4],significant increases in anisotropy
evasin EVA-P672 (natural protein),IC50 of inhibition of CCL8-induced THP-1 cell migration,[5],2.6 nM
same,IC50,[6],21 nM
same,IC50,[7],21 nM
"C–C motif chemokine ligand 8 (CCL8), P80075 24-99 (ligand) QPDSVSIPITCCFNVINRKIPIQRLESYTRITNIQCPKEAVIFKTKRGKEVCADPKERWVRDSMKHLDQIFQNLKP","% relative deuterium uptake (%D), CCL8 Arg18–Ser27",[8],−6 to −18%
same,stoichiometry N,[9],2
